Source: paper PMC6039304 (International Journal for Parasitology: Drugs and Drug …, 2018)
Read-outs that look alike come from different tables or passages of the source.

How the values were obtained:
[1] = tested on: intracellular L.infantum; type: cell-based, Leishmania infantum; settings: for IC50: read-out: Intracellular amastigotes IC50
How it was run: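 THP-1 cells were differentiated with 1 μM retinoic acid for 72 h, then infected overnight at 1:4 cell:parasite. Infected cells were purified on Histopaque 1077 (1300g, 20 min) and exposed 24 h (37 °C, 5% CO2) to serial dilutions. Infection was scored by counting % infected cells in Giemsa-stained cytospins. For combinations, peptaibol was held at 5 or 2 μM while alkylphosphocholine was varied (15–0.2 or 25–0.2 μM). CI came from linear isoboles; SI = CC50/intracellular IC50.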

[2] = tested on: L. infantum promastigotes; test: viability of promastigotes at early stages of treatment; type: cell-based, Leishmania infantum; settings: 6 h, compound at IC50
How it was run: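 Promastigotes (5 × 10^5/ml) were incubated 6 h with test compounds or combinations at their IC50 values. Propidium iodide was added at 12 μM and samples were run immediately by flow cytometry (≥10^4 cells). The value is % PI-stained promastigotes relative to control, mean ± SEM of at least 3 experiments.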

[3] = hemolytic potential on red blood cells; type: cell-based, human; settings: human, red blood cells from EDTA-preserved peripheral blood
How it was run: (§1)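 EDTA-anticoagulated blood from healthy volunteers was spun at 900 g for 10 min and the red cells washed three times in PBS. Cells were mixed 1:1 (v/v) with serial dilutions of test compound prepared in PBS, incubated 1 h at 37 °C, and centrifuged. Supernatant absorbance was read at 550 nm, with water-lysed cells as 100% hemolysis. HC50 was derived as for IC50. Combinations used the alkylphosphocholine at 15 or 25 μM plus peptaibol at 5 or 2 μM.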

[4] = tested on: human RBCs; test: hemolytic potential on red blood cells; type: cell-based; settings: for Hemolysis HC50 / HC50 fold higher than that of HePC: human RBCs; for Hemolysis HC50: 1 h, 37 °C, 50% of maximum hemolysis with water; for % hemolysis: at 100 μM of each compound
How it was run: as §1

[5] = in humans; cited from earlier work
[6] = tested on: L. infantum promastigotes; test: mitochondrial membrane polarization in promastigotes; type: cell-based, Leishmania infantum; settings: for ΔΨm dissipation: at 6 h, relative to control, compound alone
How it was run: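 Promastigotes (5 × 10^5/ml) were treated with test compounds or combinations at their IC50 values for 1, 3 or 6 h, then stained with 0.1 μM MitoTracker Red CMXRos for 30 min. Flow cytometry (488 nm laser, ≥10^4 cells, debris and autofluorescence excluded) scored the % of cells fluorescing above 10^2 (log scale) at 630 nm, relative to untreated control. Data came from at least 3 experiments.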

[7] = tested on: L. infantum promastigotes; test: antileishmanial activity in promastigote cultures; type: cell-based, Leishmania infantum; settings: 24 h, read-out: Promastigotes IC50
How it was run: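 The L. infantum field strain came from an infected dog spleen and was grown at 26 °C in RPMI with 10% heat-inactivated FBS and 2% penicillin/streptomycin. Promastigotes at 10^6/ml were incubated with serial dilutions of test compound for 24 h at 26 °C. Cells were then resuspended in PBS, stained with 12 μM propidium iodide and analysed by flow cytometry. IC50 is the concentration killing 50% of parasites.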

[8] = tested on: L. infantum promastigotes; test: ROS production in promastigotes; type: cell-based, Leishmania infantum; settings: compounds at IC50; 1 h, 3 h, 6 h
[9] = tested on: L. infantum promastigotes; test: morphological changes in promastigotes; type: cell-based, Leishmania infantum; settings: 6 h, 26 °C, at IC50; scanning electron microscopy
[10] = tested on: THP-1 monocytes; test: cytotoxicity in THP-1 monocytes; type: cell-based, human; settings: for CC50: read-out: Cytotoxicity CC50, THP-1 monocytes
How it was run: (§2)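 THP-1 monocytes, maintained at 37 °C and 5% CO2 in RPMI with FBS and antibiotics, were seeded at 10^6/ml. They were incubated 24 h with serial dilutions of test compounds or combinations, resuspended in PBS, stained with 12 μM propidium iodide and counted by flow cytometry. CC50 is the concentration giving 50% of maximum cytotoxicity. Single-point combination tests used the alkylphosphocholine at 15 or 25 μM with peptaibol at 5 or 2 μM.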

[11] = cytotoxicity in THP-1 monocytes; type: cell-based, human; settings: human, THP-1 monocytes
How it was run: as §2

[12] = tested on: trypanosomiasis; settings: mouse model; ref Kumar et al., 1991; cited from earlier work
[13] = single compound, intracellular amastigote in THP-1 monocytes, 24 h

With `CCCCCCCCCCCCCCCCOP(=O)([O-])OCC[N+](C)(C)C` [HePC, hexadecylphosphocholine, reference compound] the IC50 ([1]; Leishmania infantum, THP-1, 24 h) was 1.8 ± 0.5 µM, the “Selectivity Index (SI), CC50/IC50 against the intracellular form” value ([1]; THP-1 CC50 / intracellular amastigote IC50) was 15.8 and the PI-stained promastigotes [2] was 5.5%. For the same compound, the hemolysis at 1 h, 100 µM [3] was 96.1%, the “Hemolysis HC50” value [4] was 38.3 ± 2.8 µM and the half-life [5] was 100 to 200 h. For the same compound, the “mitochondrial transmembrane potential (MitoTracker retention)” value ([6]; compounds at IC50, 1 h, 3 h, 6 h) was “significantly induce accumulation of MitoTracker above the control levels”, the IC50 ([7]; Leishmania infantum) was 8.2 ± 0.7 µM and the “ROS production in promastigotes” value [8] was “low levels of ROS”. For the same compound, the “morphological alterations of promastigotes” value [9] was “did not seem to affect noticeably the morphology”, the “% PI-stained THP-1 cells” value ([10]; 15 μM HePC or 25 μM TC52, alone or combined with 5 μM AAM or 2 μM SZ, 24 h) was 27.6% and the CC50 at 24 h [11] was 28.6 ± 2.5 µM.

For antiamoebin [AAM], the IC50 [1, 13] was 7.5 ± 0.2 µM, the “% hemolysis” value [4] was 52.9% and the “HC50 fold higher than that of HePC” value [4] was 2.5 fold. The “Hemolysis HC50” value [4] was 94.6 ± 2.6 µM, the ΔΨm dissipation [6] was 75% and the IC50 ([7]; 26 °C) was 8.7 ± 0.1 µM. The “ROS production in promastigotes” value [8] was “moderate levels of ROS”, the trypanocidal activity [12] was “exhibits trypanocidal activity” and the “morphological alterations of promastigotes” value [9] was “caused damage to the plasma membrane and altered flagellar morphology”. The “fold less cytotoxic than HePC” value ([10]; THP-1 CC50 ratio) was 1.4 fold, the “fold less cytotoxic than SZ” value ([10]; THP-1 CC50 ratio) was “about 1.8 fold” and the CC50 ([10]; 24 h) was 40.3 ± 3.2 µM.

With suzukacillin A [SZ] the IC50 [1, 13] was 7.6 ± 1.2 µM, the “% hemolysis” value [4] was 96.6% and the “HC50 fold higher than that of HePC” value [4] was 1.7 fold. For the same compound, the “Hemolysis HC50” value [4] was 66.9 ± 2.2 µM, the ΔΨm dissipation [6] was 30% and the IC50 ([7]; 26 °C) was 8.2 ± 0.1 µM. The “ROS production in promastigotes” value [8] was “moderate levels of ROS” and the CC50 ([10]; 24 h) was 22.5 ± 3.2 µM.
